For 10 molecules, Ki, EC50 and Efficacy results are on record in ChEMBL document CHEMBL1799968, “Dimethyl-diphenyl-propanamide derivatives as nonsteroidal dissociated glucocorticoid receptor agonists” (J Med Chem, 2010).

Assay [1] deals with T1, Progesterone receptor (Homo sapiens, UniProt P06401).
T1 sequence (P06401 whole entry): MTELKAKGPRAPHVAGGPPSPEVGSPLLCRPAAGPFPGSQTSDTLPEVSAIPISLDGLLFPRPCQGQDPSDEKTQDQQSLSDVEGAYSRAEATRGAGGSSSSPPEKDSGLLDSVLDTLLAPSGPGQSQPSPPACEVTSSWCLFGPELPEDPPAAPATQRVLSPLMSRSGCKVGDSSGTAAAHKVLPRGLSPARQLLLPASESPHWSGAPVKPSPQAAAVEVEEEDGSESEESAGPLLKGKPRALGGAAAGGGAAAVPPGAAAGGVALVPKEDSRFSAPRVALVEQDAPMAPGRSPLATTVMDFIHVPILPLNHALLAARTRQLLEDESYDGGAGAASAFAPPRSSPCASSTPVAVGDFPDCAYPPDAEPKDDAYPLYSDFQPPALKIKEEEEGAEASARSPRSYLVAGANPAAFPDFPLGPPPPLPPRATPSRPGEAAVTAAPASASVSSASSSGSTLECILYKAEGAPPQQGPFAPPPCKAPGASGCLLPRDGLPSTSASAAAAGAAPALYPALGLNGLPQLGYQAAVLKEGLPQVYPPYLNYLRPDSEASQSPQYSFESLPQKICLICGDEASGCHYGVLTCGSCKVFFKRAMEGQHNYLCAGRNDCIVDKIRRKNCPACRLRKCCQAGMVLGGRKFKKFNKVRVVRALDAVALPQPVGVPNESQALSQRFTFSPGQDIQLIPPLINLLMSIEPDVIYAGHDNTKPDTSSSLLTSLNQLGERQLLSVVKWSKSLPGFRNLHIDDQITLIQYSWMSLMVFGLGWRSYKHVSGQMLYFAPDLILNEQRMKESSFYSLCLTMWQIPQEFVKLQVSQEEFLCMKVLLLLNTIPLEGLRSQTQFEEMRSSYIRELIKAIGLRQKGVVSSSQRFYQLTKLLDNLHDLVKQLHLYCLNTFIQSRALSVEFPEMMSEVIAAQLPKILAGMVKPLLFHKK
The assay can be described thus: Binding affinity to progesterone receptor by fluorescence polarization assay. In a few lines: (§1)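 Fluorescence polarization competition of test compound against a fluorescently labelled ligand for binding to full-length receptor or its ligand-binding domain.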
(In general: Fluorescence polarisation rises when a labelled molecule tumbles more slowly, as on binding a larger partner.)

The target of assay [2] is T2, Androgen receptor (Homo sapiens, UniProt P10275).
T2 sequence (P10275 whole entry): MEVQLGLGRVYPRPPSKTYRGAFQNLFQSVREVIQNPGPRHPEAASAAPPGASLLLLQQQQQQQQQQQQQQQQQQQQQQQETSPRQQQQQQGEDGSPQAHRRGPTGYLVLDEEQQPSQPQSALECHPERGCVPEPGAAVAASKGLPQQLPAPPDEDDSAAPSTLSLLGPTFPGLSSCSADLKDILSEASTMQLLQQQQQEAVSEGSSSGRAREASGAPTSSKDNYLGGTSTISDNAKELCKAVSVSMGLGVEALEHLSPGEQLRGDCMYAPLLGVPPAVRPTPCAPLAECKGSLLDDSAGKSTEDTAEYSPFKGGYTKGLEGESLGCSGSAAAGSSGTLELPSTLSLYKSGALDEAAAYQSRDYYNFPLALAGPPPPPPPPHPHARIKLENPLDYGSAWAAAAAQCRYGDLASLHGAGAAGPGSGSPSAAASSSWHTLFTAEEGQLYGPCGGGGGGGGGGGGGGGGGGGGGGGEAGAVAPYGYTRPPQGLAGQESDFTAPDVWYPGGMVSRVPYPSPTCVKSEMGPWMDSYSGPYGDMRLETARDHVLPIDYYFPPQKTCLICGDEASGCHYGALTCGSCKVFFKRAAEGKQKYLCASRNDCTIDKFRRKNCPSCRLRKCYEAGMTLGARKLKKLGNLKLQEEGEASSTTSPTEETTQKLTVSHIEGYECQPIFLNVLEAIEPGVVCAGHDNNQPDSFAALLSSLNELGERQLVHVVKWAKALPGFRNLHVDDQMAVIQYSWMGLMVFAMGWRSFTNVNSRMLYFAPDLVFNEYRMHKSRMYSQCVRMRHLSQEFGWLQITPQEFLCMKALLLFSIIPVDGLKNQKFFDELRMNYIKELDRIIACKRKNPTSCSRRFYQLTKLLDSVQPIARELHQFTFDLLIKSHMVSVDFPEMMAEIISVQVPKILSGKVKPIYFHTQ
The experiment in a line: Binding affinity to androgen receptor by fluorescence polarization assay. In a few lines:
as §1

Assay [3] has as its target T3, Glucocorticoid receptor (Homo sapiens, UniProt P04150).
T3 sequence (P04150 whole entry): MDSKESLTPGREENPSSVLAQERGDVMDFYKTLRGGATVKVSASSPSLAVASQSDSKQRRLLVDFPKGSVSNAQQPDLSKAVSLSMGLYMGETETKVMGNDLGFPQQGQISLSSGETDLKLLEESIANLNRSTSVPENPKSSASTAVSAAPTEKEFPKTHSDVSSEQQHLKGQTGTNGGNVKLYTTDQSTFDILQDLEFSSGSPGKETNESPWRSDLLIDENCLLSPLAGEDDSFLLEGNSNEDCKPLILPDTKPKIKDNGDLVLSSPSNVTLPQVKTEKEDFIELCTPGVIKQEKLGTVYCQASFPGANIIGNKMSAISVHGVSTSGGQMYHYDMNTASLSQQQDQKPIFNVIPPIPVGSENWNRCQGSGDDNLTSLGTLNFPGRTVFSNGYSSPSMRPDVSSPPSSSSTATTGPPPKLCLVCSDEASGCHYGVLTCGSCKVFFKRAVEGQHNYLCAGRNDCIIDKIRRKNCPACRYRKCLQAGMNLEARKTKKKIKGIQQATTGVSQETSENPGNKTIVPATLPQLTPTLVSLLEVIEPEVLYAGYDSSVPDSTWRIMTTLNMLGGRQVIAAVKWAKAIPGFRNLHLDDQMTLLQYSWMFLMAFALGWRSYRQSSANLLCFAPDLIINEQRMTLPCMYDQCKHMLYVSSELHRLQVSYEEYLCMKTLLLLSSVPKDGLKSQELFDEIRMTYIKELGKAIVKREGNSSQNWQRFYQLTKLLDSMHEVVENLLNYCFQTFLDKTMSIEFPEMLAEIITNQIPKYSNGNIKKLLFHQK
The assay can be described thus: Transactivation activity at glucocorticoid receptor in human 13D3/Huh7 cells assessed as induction of tyrosine aminotransferase activity after 24 hrs. It is filed as cell-based, Huh-7.

Assay [4] concerns the target T3, Glucocorticoid receptor. The assay can be described thus: Transactivation activity of glucocorticoid receptor ligand binding domain expressed in human NP-1 Hela cells co-expressing GAL4 DNA binding domain by luciferase reporter gene assay. Type of assay: cell-based. Background: In a reporter assay the amount or activity of a reporter protein is the signal.
In assay [5] the target is T3, Glucocorticoid receptor. The experiment in a line: Transrepression activity of glucocorticoid receptor in human A549 cells expressing AP-1 assessed as inhibition of PMA-induced AP-1 activity by luciferase reporter gene assay. It is filed as cell-based.
Assay [6] addresses T3, Glucocorticoid receptor. The assay can be described thus: Transrepression activity of glucocorticoid receptor in human A549 cells assessed as inhibition of IL1beta-stimulated NFkappaB-dependent E-selectin transcription by luciferase reporter gene assay. It is filed as cell-based.
Assay [7] concerns the target T3, Glucocorticoid receptor. The assay can be described thus: Displacement of GS-red from GRapha by fluorescence polarization assay.
In assay [8] the target is T4, Glucocorticoid receptor (Homo sapiens) (UniProt P04150).
T4 sequence (whole entry): T3 sequence (P04150 whole entry)
The experiment in a line: Transrepression activity of glucocorticoid receptor in human A549 cells assessed as inhibition of IL1beta-stimulated NFkappaB-dependent E-selectin transcription by luciferase reporter gene assay relative to Dexamethasone. It is filed as cell-based.

Assay [9] addresses T4, Glucocorticoid receptor (Homo sapiens). The assay can be described thus: Transrepression activity of glucocorticoid receptor in human A549 cells expressing AP-1 assessed as inhibition of PMA-induced AP-1 activity by luciferase reporter gene assay relative to Dexamethasone. Type of assay: cell-based. In short, it runs like this: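 Human A549 lung epithelial cells stably transfected with a 5×AP-1 response element luciferase reporter. AP-1 was induced with PMA (15 ng/mL), and inhibition was read as decreased luciferase.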

For assay [10] the target is unchanged. The assay can be described thus: Transactivation activity of glucocorticoid receptor ligand binding domain expressed in human NP-1 Hela cells co-expressing GAL4 DNA binding domain by luciferase reporter gene assay relative to Dexamethasone. Type of assay: cell-based. In a few lines: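 HeLa NP-1 cells stably carrying a GAL4 DBD–human GR LBD chimera with a GAL4 luciferase reporter. Agonist activity was read as increased luciferase activity.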

Assay [11] has the same target. The experiment in a line: Transactivation activity at glucocorticoid receptor in human 13D3/Huh7 cells assessed as induction of tyrosine aminotransferase activity after 24 hrs relative to Dexamethasone. Type of assay: cell-based. Conditions: Huh-7. In short, it runs like this: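 Human 13D3/Huh7 hepatoma cells, 20 K/well, were incubated overnight at 37 °C/5% CO2. They were then treated overnight with compounds in assay medium containing 20 μM forskolin. The reaction was stopped with KOH and A340 read. Results are % activation, with EC50 derived.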

The structures appear in SMILES notation.

Usually Ki stands for a measure of affinity in units of concentration, obtained from inhibition or displacement. With `Cc1cc([C@H](c2ccccc2)C(C)(C)C(=O)Nc2nncs2)ccc1O`, the inhibition constant Ki in assay [1] is 140 nM; in assay [2], greater than 4000 nM.
One may read the EC50 as the concentration needed to bring the measured effect to its halfway point. In the case of `CC(C)(C(=O)Nc1nccs1)[C@H](c1ccccc1)c1ccc(O)c(F)c1`, the EC50 in [3] is greater than 5000 nM; in assay [4] it was greater than 10000 nM; in assay [5] it was greater than 10000 nM; in assay [6], greater than 5000 nM. Further, the Ki in assay [7] stood at 4.6 nM. Moreover, the Efficacy was 12% in assay [8] and 16% in [9].
As for `CC(C)(C(=O)Nc1nncs1)C1c2ccccc2Oc2ccccc21`, the EC50 in assay [4] was greater than 10000 nM; in [5], greater than 5000 nM; in [6], greater than 5000 nM. Also, in assay [7], the inhibition constant Ki is 6 nM.
On to `CC(=O)c1cc([C@H](c2ccccc2)C(C)(C)C(=O)Nc2nccs2)ccc1O`, for which the EC50 is 2320 nM in assay [3], greater than 10000 nM in assay [4], greater than 10000 nM in assay [5] and greater than 5000 nM in assay [6]. Besides, the inhibition constant Ki in assay [7] is 7.3 nM. Also, in [8], the Efficacy was determined as 16%.
Regarding `CC(C)(C(=O)Nc1nccs1)[C@H](c1ccccc1)c1ccc(O)cc1`, the EC50 in assay [3], in assay [4] and in [5] was greater than 10000 nM each time.
As for `CC(C)(C(=O)Nc1nccs1)C(c1ccccc1)c1ccc(O)cc1` (racemic), the EC50 in [3] was determined as 2580 nM; in assay [4], 863 nM; in assay [5] it was 61.4 nM; in assay [6], 125 nM. In addition, in assay [7], the inhibition constant Ki turned out to be 2.5 nM. Further, the Efficacy in [10] was found to be 14%; in assay [8] it was 50%; in assay [9], 63%; in [11], 20%.
As to `CC(C)(C(=O)Nc1nncs1)[C@@H]1c2ccccc2Oc2cc(O)ccc21`, the half-maximal effective concentration (EC50) was greater than 10000 nM in assay [4], greater than 5000 nM in [5] and greater than 5000 nM in [6]. The same molecule showed a Ki in assay [7] of 58.7 nM.
Consider `CC(C)(C(=O)Nc1nccs1)[C@@H](c1ccccc1)c1ccc(O)c(C#N)c1`, for which the concentration for a half-maximal effect (EC50) in [3] is greater than 5000 nM; in assay [4], greater than 10000 nM; in assay [5], 506 nM; in assay [6], 206 nM. Also, the Ki in assay [1] was 144 nM; in [7] it was 0.9 nM; in assay [2] it was greater than 3000 nM. Moreover, the Efficacy came to 48% in [8], 74% in assay [9] and 16% in assay [11].
For `CC(C)(C(=O)Nc1nccs1)C(c1ccccc1)c1ccc(O)c(F)c1` (racemic), the EC50 amounted to 197 nM in [3], 216 nM in assay [4], 51.1 nM in [5] and 37.7 nM in assay [6]. Also, the inhibitory constant (Ki) in assay [7] was found to be 0.6 nM. Moreover, the Efficacy amounted to 39% in [10], 63% in assay [8], 77% in assay [9] and 41% in assay [11].
Turning to `CC(C)(C(=O)Nc1nncs1)[C@@H](c1ccccc1)c1ccc(O)c(Br)c1`, the EC50 is 46.5 nM in assay [3], 67.2 nM in [4], 12.7 nM in assay [5] and 6.2 nM in assay [6]. Further, the inhibitory constant (Ki) in assay [7] turned out to be 0.4 nM. Further, the Efficacy in assay [10] was 54%; in [8], 75%; in [9], 87%; in assay [11], 57%.
